Measurements: ChEMBL document CHEMBL1121793, “Biological effects of modified colchicines. Improved preparation of 2-demethylcolchicine, 3-demethylcolchicine, and (+)-colchicine and reassignment of the position of the double bond in dehydro-7-deacetamidocolchicines” (J Med Chem, 1981)
The source made the active and inactive calls. The calls are words filed in the database; no cut-off is given here.

Key:
[1] = tested on: P388; assay: The compound was tested for its potency against lymphocytic leukemia P388 screen in mice; Inactive.; type: functional, cell-based; conditions: Mus musculus
[2] = tested on: Mus musculus; assay: Toxicity found after a single im injection. The total number of deaths were counted after 7 days and LD50 was determined by probit analysis; 6.4-11.8; type: functional
Summary of the method: (§1)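 NIH general purpose mice (ca. 20 g), ten per dose level, usually ≥5 dose levels; single im injection in Emulphor EL-620 mixture, vehicle-only group of ten as control. Survivors counted at day 7; LD50 with 95% confidence interval by probit analysis, converted to μmol/kg.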

[3] = species: Mus musculus; assay: Dose of compound which caused an average weight loss >3g in a set of mice or the death of one or more of the mice in the set in the P388 NCI screen.; type: functional
Summary of the method: (§2)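 P388 leukemia-bearing mice, 20–22 g; one im injection daily for 9 days, compound in hydroxypropylcellulose suspension or aqueous solution. Toxic dose = lowest dose level at which ≥1 mouse died on or by day 5, or group mean weight loss >3 g; converted to μmol/kg.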

[4] = tested on: P388; assay: The compound was tested for its potency against lymphocytic leukemia P388 screen in mice.; type: functional, Mus musculus
[5] = tested on: P388; conditions: Mus musculus
[6] = tested on: Mus musculus; assay: Toxicity found after a single im injection. The total number of deaths were counted after 7 days and LD50 was determined by probit analysis; 2.4-5.1; type: functional; summary of the method: as §1
[7] = tested on: Mus musculus; assay: Toxicity found after a single im injection. The total number of deaths were counted after 7 days and LD50 was determined by probit analysis; 0.9-1.3; type: functional; summary of the method: as §1
[8] = tested on: Mus musculus; assay: Toxicity found after a single im injection. The total number of deaths were counted after 7 days and LD50 was determined by probit analysis; 82.9-163.4; type: functional; summary of the method: as §1
[9] = (§3) Toxicity found after a single im injection. The total number of deaths were counted after 7 days and LD50 was determined by probit analysis.; type: organism-based; conditions: mouse, in vivo, read-out: Toxicity; summary of the method: as §1
[10] = species: Mus musculus; assay: Dose of compound which caused an average weight loss >3g in a set of mice or the death of one or more of the mice in the set in the P388 NCI screen; type: functional; summary of the method: as §2
[11] = tested on: Mus musculus; assay: as §3; type: functional; summary of the method: as §1
[12] = tested on: Mus musculus; assay: Toxicity found after a single im injection. The total number of deaths were counted after 7 days and LD50 was determined by probit analysis; 101.5-317.8; type: functional; summary of the method: as §1
[13] = tested on: Mus musculus; assay: Toxicity found after a single im injection. The total number of deaths were counted after 7 days and LD50 was determined by probit analysis; 2.5-4.0; type: functional; summary of the method: as §1
[14] = tested on: Mus musculus; assay: Toxicity found after a single im injection. The total number of deaths were counted after 7 days and LD50 was determined by probit analysis; 28.6-63.9; type: functional; summary of the method: as §1

| SMILES | Toxicity [3] | Potency [4] | Potency [5] | also measured |
| --- | --- | --- | --- | --- |
| COc1cc2c(c(OC)c1OC)-c1ccc(=O)c(OC)cc1[C@@H](N(C)C)CC2 | – | – | – | Potency [1]: inactive |
| COc1cc2c(c(OC)c1OC)-c1ccc(OC)c(=O)cc1[C@@H](N(C)C(=O)C(F)(F)F)CC2 | 5.4 µM/kg | 1.5 µM/kg | – | Toxicity [2]: 8.8 µM/kg |
| COc1c(O[C@H]2O[C@H](CO)[C@@H](O)[C@H](O)[C@H]2O)cc2c(c1OC)-c1ccc(OC)c(=O)cc1C(NC(C)=O)CC2 (some centres not stated) | – | – | inactive | – |
| COC1=CC=C2C(=C(NC(C)=O)CCc3cc(OC)c(OC)c(OC)c32)CC1=O | – | – | inactive | – |
| CN[C@H]1CCc2cc(OC)c(OC)c(OC)c2-c2ccc(OC)c(=O)cc21 [DEMECOLCINE] | 21.6 µM/kg | 10.8 µM/kg | – | – |
| COc1cc2c(c(OC)c1OC)-c1ccc(OC)c(=O)cc1[C@@H](N(C)C(C)=O)CC2 | 3 µM/kg | 0.4 µM/kg | – | Toxicity [6]: 3.6 µM/kg |
| COc1cc2c(c(OC)c1OC)-c1ccc(OC)c(=O)cc1[C@@H](NC(=O)C(F)(F)F)CC2 | 0.9 µM/kg | 0.4 µM/kg | – | Toxicity [7]: 1.1 µM/kg |
| COc1cc2c(c(OC)c1OC)-c1ccc(OC)c(=O)cc1[C@H](NC(C)=O)CC2 | – | – | – | Toxicity [8]: 122.6 µM/kg |
| COc1cc2c(c(OC)c1OC)-c1ccc(OC)c(=O)cc1[C@@H](N(C)C)CC2 | – | 68 µM/kg | – | LD50 at 168 h [9]: 520 µmol/kg; Toxicity [10]: 51.9 µM/kg |
| CN[C@H]1CCc2cc(OC)c(OC)c(OC)c2-c2ccc(=O)c(O)cc21 | – | – | inactive | – |
| COc1cc2c(c(OC)c1OC)-c1ccc(OC)c(=O)cc1C(=O)CC2 | 28.1 µM/kg | 9.6 µM/kg | – | – |
| COc1cc2c(c(O)c1OC)-c1ccc(OC)c(=O)cc1[C@@H](NC(C)=O)CC2 | 103.9 µM/kg | 86 µM/kg | – | Toxicity [11]: >520 µM/kg |
| COc1cc2c(c(O)c1OC)-c1ccc(SC)c(=O)cc1[C@@H](NC(C)=O)CC2 | – | – | inactive | – |
| COc1cc2c(c(OC)c1OC)-c1ccc(=O)c(OC)cc1[C@@H](N(C)C(C)=O)CC2 | – | – | inactive | – |
| COc1cc2c(c(OC(C)=O)c1OC)-c1ccc(OC)c(=O)cc1[C@@H](NC(C)=O)CC2 | 46.8 µM/kg | – | inactive | Toxicity [11]: 205.9 µM/kg |
| COc1cc2c(c(OC)c1OC)-c1ccc(OC)c(=O)cc1[C@@H](N(C)C=O)CC2 | 6.3 µM/kg | 1.7 µM/kg | – | Toxicity [12]: 179.7 µM/kg |
| COc1cc2c(c(OC)c1OC)-c1ccc(OC)c(=O)cc1[C@@H](NC(C)=O)CC2 [COLCHICINE] | 2.5 µM/kg | 0.4 µM/kg | – | Toxicity [13]: 3 µM/kg |
| COc1cc2c(c(OC)c1OC)-c1ccc(OC)c(=O)cc1[C@@H](N(C)Cc1ccccc1O)CC2 [SPECIOSINE] | – | 22 µM/kg | – | LD50 at 168 h [9]: 296 µmol/kg; Toxicity [10]: 83.9 µM/kg |
| COc1cc2c(c(OC)c1OC)-c1ccc(=O)c(OC)cc1[C@@H](N(C)C=O)CC2 | – | – | inactive | – |
| COc1cc2c(c(OC)c1OC)-c1ccc(OC)c(=O)cc1CC=C2 | – | 15.9 µM/kg | – | LD50 at 168 h [9]: ~300 µmol/kg; Toxicity [10]: 29.4 µM/kg |
| COc1cc2c(c(OC)c1O)-c1ccc(OC)c(=O)cc1[C@@H](NC(C)=O)CC2 [2-DESMETHYLCOLCHICIN] | 51.9 µM/kg | 13.8 µM/kg | – | Toxicity [14]: 42.9 µM/kg |
| COc1cc2c(c(OC)c1OC)-c1ccc(=O)c(OC)cc1CC=C2 | – | – | – | Potency [1]: inactive |
| COc1cc2c(c(OC)c1OC)-c1ccc(=O)c(OC)cc1[C@@H](NC(=O)C(F)(F)F)CC2 | – | – | inactive | – |
